Laboratory results: ChEMBL document CHEMBL1126775, “A pharmacological, crystallographic, and quantum chemical study of new inotropic agents” (J Med Chem, 1993)
“And” between values parts separate entries of the source, which are not always exact repeats. Equal values may be shown once.

Tests used:
[1] = Logarithm of the sum of contributions of each atom to the total lipophilicity of the molecule; format: physicochemical; conditions: octanol/water
[2] = species on record: Cavia porcellus; experiment: Effect on inotropic response to 10 e-4 8-phenyltheophylline in electrically driven left atrium from reserpine-treated guinea pigs; format: functional, Cardiac atrium
Outline: (§1)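 Paced left atrium (1.5 Hz, 0.5 g load) from reserpine-pretreated guinea pigs. Test agent (10^-4 or 5×10^-5 M) added to perfusion 10 min before cumulative 8-phenyltheophylline (10^-6–10^-4 M). Developed tension as % increase over control. Mean ± SEM of four assays from four experiments; Student's t test against atria without the test agent.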

[3] = species on record: Cavia porcellus; experiment: Effect on inotropic response to 10 e-4 8-phenyltheophylline in electrically driven left atrium from reserpine-treated guinea pigs at 5 x 10 e-5 M; format: functional, Cardiac atrium; outline: as §1
[4] = species on record: Cavia porcellus; experiment: Effect on inotropic response to 10 e-5 8-phenyltheophylline in electrically driven left atrium from reserpine-treated guinea pigs; format: functional, Cardiac atrium; outline: as §1
[5] = species on record: Cavia porcellus; experiment: Effect on inotropic response to 10 e-5 8-phenyltheophylline in electrically driven left atrium from reserpine-treated guinea pigs at 10 e-4 M; format: functional, Cardiac atrium; outline: as §1
[6] = species on record: Cavia porcellus; experiment: Effect on inotropic response to 10 e-5 8-phenyltheophylline in electrically driven left atrium from reserpine-treated guinea pigs at 5 x 10 e-5 M; format: functional, Cardiac atrium; outline: as §1
[7] = species on record: Cavia porcellus; experiment: Effect on inotropic response to 10 e-6 8-phenyltheophylline in electrically driven left atrium from reserpine-treated guinea pigs; format: functional, Cardiac atrium; outline: as §1
[8] = species on record: Cavia porcellus; experiment: Effect on inotropic response to 10 e-6 8-phenyltheophylline in electrically driven left atrium from reserpine-treated guinea pigs at 10 e-4 M; format: functional, Cardiac atrium; outline: as §1
[9] = species on record: Cavia porcellus; experiment: Effect on inotropic response to 10 e-6 8-phenyltheophylline in electrically driven left atrium from reserpine-treated guinea pigs at 5 x 10 e-5 M; format: functional, Cardiac atrium; outline: as §1
[10] = species on record: Cavia porcellus; experiment: Effect on inotropic response to 3 x 10 e-5 8-phenyltheophylline in electrically driven left atrium from reserpine-treated guinea pigs; format: functional, Cardiac atrium; outline: as §1
[11] = species on record: Cavia porcellus; experiment: Effect on inotropic response to 3 x 10 e-5 8-phenyltheophylline in electrically driven left atrium from reserpine-treated guinea pigs at 10 e-4 M; format: functional, Cardiac atrium; outline: as §1
[12] = species on record: Cavia porcellus; experiment: Effect on inotropic response to 3 x 10 e-6 8-phenyltheophylline in electrically driven left atrium from reserpine-treated guinea pigs; format: functional, Cardiac atrium; outline: as §1
[13] = species on record: Cavia porcellus; experiment: Effect on inotropic response to 3 x 10 e-6 8-phenyltheophylline in electrically driven left atrium from reserpine-treated guinea pigs at 10 e-4 M; format: functional, Cardiac atrium; outline: as §1
[14] = species on record: Cavia porcellus; experiment: Effect on inotropic response to 3 x 10 e-6 8-phenyltheophylline in electrically driven left atrium from reserpine-treated guinea pigs at 5 x 10 e-5 M; format: functional, Cardiac atrium; outline: as §1
[15] = species on record: Cavia porcellus; experiment: Effect on inotropic response to 3x 10 e-5 8-phenyltheophylline in electrically driven left atrium from reserpine-treated guinea pigs at 5 x 10 e-5 M; format: functional, Cardiac atrium; outline: as §1
[16] = species on record: Cavia porcellus; experiment: Effect on contractile force of spontaneously beating atria from reserpine treated guinea pigs at the concentration of 10 e-3 M (negative ionotropic effect); format: functional
[17] = species on record: Cavia porcellus; experiment: Effect on contractile force of spontaneously beating atria from reserpine treated guinea pigs at the concentration of 10 e-5 M (negative ionotropic effect); format: functional
[18] = species on record: Cavia porcellus; experiment: Effect on contractile force of spontaneously beating atria from reserpine treated guinea pigs at the concentration of 2 x 10 e-3 M (negative ionotropic effect); format: functional
[19] = species on record: Cavia porcellus; experiment: Effect on contractile force of spontaneously beating atria from reserpine treated guinea pigs at the concentration of 5x 10 e-4 M (negative ionotropic effect); format: functional
[20] = species on record: Cavia porcellus; experiment: Effect on contractile force of spontaneously beating atria from reserpine treated guinea pigs at the concentration of 5x 10 e-5 M (negative ionotropic effect); format: functional
[21] = species on record: Cavia porcellus; experiment: Effect on frequency rate of spontaneously beating atria from reserpine treated guinea pigs at the concentration of 10 e-3 M (negative chronotropic ionotropic effect); format: functional
[22] = species on record: Cavia porcellus; experiment: Effect on frequency rate of spontaneously beating atria from reserpine treated guinea pigs at the concentration of 10 e-4 M (negative chronotropic ionotropic effect); format: functional
[23] = species on record: Cavia porcellus; experiment: Effect on frequency rate of spontaneously beating atria from reserpine treated guinea pigs at the concentration of 2 x 10 e-3 M (negative chronotropic ionotropic effect); format: functional
[24] = species on record: Cavia porcellus; experiment: Effect on frequency rate of spontaneously beating atria from reserpine treated guinea pigs at the concentration of 5 x 10 e-4 M (negative chronotropic ionotropic effect); format: functional
[25] = species on record: Cavia porcellus; experiment: Effect on inotropic response to 10 e-4 8-phenyltheophylline in electrically driven left atrium from reserpine-treated guinea pigs at 10 e-4 M; format: functional, Cardiac atrium; outline: as §1
[26] = species on record: Cavia porcellus; experiment: Effect on contractile force of spontaneously beating atria from reserpine treated guinea pigs at the concentration of 10 e-4 M (negative ionotropic effect); format: functional
[27] = species on record: Cavia porcellus; experiment: Effect on frequency rate of spontaneously beating atria from reserpine treated guinea pigs at the concentration of 5 x 10 e-5 M (negative chronotropic ionotropic effect)

Question: Which results are given for `O=C(c1ccccc1)c1ccc(O)nc1-c1ccccc1`?
Answer: logP [1]: 3.82; Increase [2]: 20.81%; Increase [3]: 25.91%; Increase [4]: 11.19%; Increase [5]: 18.78%; Increase [6]: 14.44%; Increase [7]: 4.27%; Increase [8]: 4.56%; Increase [9]: 5.7%; Increase [10]: 14.72%; Increase [11]: 20.17%; Increase [12]: 7.33%; Increase [13]: 11.38%; Increase [14]: 8.13%; Increase [15]: 17.41%; Increase [16]: -43.71%; Increase [17]: -2.67%; Increase [18]: -46.27%; Increase [19]: -38.32%; Increase [20]: -7.3%; Increase [21]: -32.89%; Increase [22]: -14.92%; Increase [23]: -40.57%; Increase [24]: -24.37%; Increase [25]: 27.05%; Increase [26]: -24.76%; Increase [27]: -4.26% and -9.3%
